# CSC inhib – blocks cancer stem cells. actives 1.1% (n = 300,000). inhibition, % at 7.5 µM. cancer stem cell-like cells viability, luminescence; in the data active = inhibition above about 75%; tested in HMLE shEcad cells
# GRIN3A LBD mod – NR3A (human) ligand-binding domain modulation; NR3A LBD differential scanning fluorimetry, Tm shift; 0% = protein alone, 100% = glycine-bound protein; Tm shift relative to glycine control, % at 25 µM; actives 2.5% (n = 340,000); AID 1259313;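 active = melting temperature shift of at least 10% of the positive control shift, at one fixed dose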
# CHOP inhibitor – CHOP inhibition in unfolded protein response; CHO-K1 CHOP-promoter luciferase, tunicamycin-induced, 15-18 h; inhibition, % at 10 µM; actives 3.8% (n = 220,000); AID 2732;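 active = compounds that reduced the stress-induced luciferase reporter signal by more than about 70% of percent inhibition, limit read from the data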;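 also: 0% = tunicamycin plus vehicle and 100% = wells without tunicamycin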
# Beta apoptosis – blocks beta cell apoptosis. INS-1E cytokine-induced death, ATP luminescence, 48 h; percent of positive-control rescue, neutral wells zero. protection from apoptosis, % (test concentration not listed). actives 0.8% (n = 300,000). AID 435005;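 active = Every replicate reaches about 75%, or at least half do and their mean reaches it too, limit read from the data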;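 also: 0% = cytokine-treated negative control wells and 100% = positive control rescue; higher means more ATP so stronger rescue from cytokine killing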
# T cruzi inh – T. cruzi replication inhibition. AID 1885. T. cruzi beta-gal in NIH3T3, luminescence, 90 h. inhibition, % (test concentration not listed). actives 1.4% (n = 300,000);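 active = mean inhibition across valid replicates above about 55%, limit read from the data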;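 also: signal also drops with host cell toxicity which is not excluded here; 0% = plate median of DMSO wells and 100% = zero luminescence signal; higher percent means less beta-gal luminescence so fewer parasites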
#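 Read-out: Parasite load inhibition, % | Test system: Mouse NIH/3T3 fibroblasts infected with β-gal-expressing T. cruzi Tulahuen C4 | Amount: 5,000 cells/well | Medium: DMEM, 2% fetal bovine serum | Signal: GalScreen β-gal luminescence, detergent lysis, 60 min | Timing: 3 h attach, ≥90 h co-culture | Also added: Tulahuen C4 trypomastigotes, 5000/well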
# PREPL inhibitor – inhibitors of human prolyl oligopeptidase-like enzyme PREPL; AID 2751; inhibition, % at 5.96 µM; recombinant PREPL, fluorescence polarization activity-based probe; actives 0.68% (n = 320,000); Q4J6C6; in the data active = inhibition above about 43%;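 also: 0% = enzyme with DMSO and 100% = wells lacking enzyme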
# Target sequence (Q4J6C6 whole entry, looked up): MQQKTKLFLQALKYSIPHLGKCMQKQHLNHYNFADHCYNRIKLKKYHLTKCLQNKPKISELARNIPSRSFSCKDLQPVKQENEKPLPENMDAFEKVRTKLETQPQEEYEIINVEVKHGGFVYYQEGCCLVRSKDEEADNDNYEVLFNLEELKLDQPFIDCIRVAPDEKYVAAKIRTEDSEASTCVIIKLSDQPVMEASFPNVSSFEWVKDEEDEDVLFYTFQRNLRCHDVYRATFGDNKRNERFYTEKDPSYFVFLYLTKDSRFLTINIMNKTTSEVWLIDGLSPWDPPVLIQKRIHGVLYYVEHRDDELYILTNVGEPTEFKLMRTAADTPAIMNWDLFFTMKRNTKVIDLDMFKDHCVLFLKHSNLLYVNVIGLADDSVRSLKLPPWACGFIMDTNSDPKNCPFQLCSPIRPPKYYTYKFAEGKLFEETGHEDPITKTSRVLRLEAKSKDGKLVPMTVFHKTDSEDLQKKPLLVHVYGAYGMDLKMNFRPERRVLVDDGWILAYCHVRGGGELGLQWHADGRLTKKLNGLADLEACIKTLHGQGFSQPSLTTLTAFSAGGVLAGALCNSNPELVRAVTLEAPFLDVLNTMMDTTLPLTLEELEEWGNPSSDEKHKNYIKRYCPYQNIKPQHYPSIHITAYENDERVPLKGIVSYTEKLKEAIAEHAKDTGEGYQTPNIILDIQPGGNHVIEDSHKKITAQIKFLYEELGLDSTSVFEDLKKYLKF
# * marks the source's active call; other numbers are inactive results; · = no result given. A selection: hits, their analogues and other compounds. The true share with any hit is near 6.7%.
SMILES,CSC inhib,GRIN3A LBD mod,CHOP inhibitor,Beta apoptosis,T cruzi inh,PREPL inhibitor
O=C(N/N=C/c1ccccc1)c1ccc2c(c1)OCO2,1.2,0.5,·,0.3,1.9,11.3
O=C(NC(=S)Nc1nc2ccccc2s1)c1cccs1,·,27.4*,-9.1,·,1.2,5.2
Cc1ccc(CN(C)C(=O)c2cc(COc3cccc(C(F)(F)F)c3)on2)o1,20.0,-0.6,·,-6.9,3.5,5.6
Cc1cc(C)c(S(=O)(=O)NCCCn2ccnc2)cc1C,-22.0,0.1,·,-0.4,9.1,0.7
COc1ccccc1/C=C/C(=O)OCC(=O)NC1CCCCCCC1,-9.4,1.0,·,-6.0,·,4.4
O=C(CCC(=O)Nc1ccc(Br)cc1)N/N=C/c1ccccc1O,32.7,-14.4,·,55.7,38.1,-5.6
Cc1ccc(C)c2nc3sc(C(=O)N4CCCc5ccccc54)c(N)c3cc12,4.7,2.6,-5.2,-22.8,65.9*,16.2
c1ccc(-c2nnsc2Sc2ccccn2)cc1,-10.9,14.1*,7.9,7.2,-2.9,-8.7
COc1ccc(/C=C2\SC(=S)N(Cc3cccnc3)C2=O)cc1C,79.9*,-1.3,88.2*,-2.8,-4.7,14.1
COc1ccccc1N(C)S(=O)(=O)c1ccc(C(=O)Nc2ccncc2)cc1,3.9,0.5,·,10.0,32.9,-14.8
CSc1ccccc1NC(=O)NCCCl,18.2,242.5*,8.1,5.1,-11.6,11.7
C[C@@H]1CN([C@H](C)CO)C(=O)c2cccc(NC(=O)Nc3ccc(F)cc3)c2O[C@H]1CN(C)C(=O)Nc1ccc(C(F)(F)F)cc1,10.6,14.7*,·,2.4,·,15.2
O=C1NC(=S)/C(=C\c2ccc(-c3ccccc3Cl)o2)S1,118.1*,2.7,68.8,-1.1,-0.8,32.8
COCCn1c(SCc2ccc(OC)c(F)c2)nc2ccccc2c1=O,-4.9,2.4,25.3,6.3,75.1*,11.2
COc1ccccc1C(=O)NCCC(=O)NCc1ccncc1,·,1.9,·,-4.0,·,2.5
O=C(COC(=O)COc1ccccc1)Nc1ncc([N+](=O)[O-])s1,·,1.2,·,-5.2,·,8.1
CSc1nc2ccccc2cc1/C=C(\C#N)c1ccccc1,67.2,18.7*,39.3,20.3,-23.5,8.2
CCCCN1CC(COCc2ccccc2)Oc2cccc(F)c2S1(=O)=O (configuration not stated),·,14.0*,·,·,·,·
COc1ccc(NC(=O)Cn2nnc(-c3ccccc3NS(=O)(=O)c3ccc(OC)cc3)n2)cc1,58.3,1.3,15.0,14.7,18.5,-36.4
O=C(c1ccccc1Oc1ccc([N+](=O)[O-])cc1)N1CCOCC1,-6.6,-1.2,·,-3.4,-10.0,5.7
Cc1ccc(/C=C/C(=O)NC(=S)Nc2ccccc2C(=O)NC2CCCCC2)cc1,1.9,0.5,23.2,5.5,26.3,14.9
O=C(COc1ccc(C(=O)Nc2ccc(Cl)cc2)cc1)NCc1ccccc1,2.0,-14.3,77.5*,-6.0,-9.9,7.7
COc1ccc(-c2cc(C(=O)Nc3cccc(S(=O)(=O)NCc4ccco4)c3)c3ccccc3n2)cc1OC,·,1.9,58.0,11.0,59.9*,-12.7
CN(C)c1ccc(/C=N/NC(=O)c2ccc(NC(=O)c3ccccc3)cc2)cc1,16.7,19.4*,50.2,13.0,1.4,9.9
COc1ccc(NC(=O)c2ccc(-c3ccccc3)cc2)cc1NS(=O)(=O)c1ccc(F)cc1,26.4,6.4,58.2,·,34.3,4.3
SMILES,CSC inhib,GRIN3A LBD mod,CHOP inhibitor,Beta apoptosis,T cruzi inh,PREPL inhibitor
COc1ccc(NC(=O)c2cc3c(=O)n4ccccc4nc3n2C)cc1OC,7.5,0.8,77.9*,0.4,0.8,16.3
CC(C)c1cc(C(C)C)c(S(=O)(=O)N2c3ccccc3[C@@]3(Br)C[C@H]4C(=O)N[C@@H](Cc5ccccc5)C(=O)N4[C@@H]23)c(C(C)C)c1,-20.3,-4.9,·,·,54.7*,7.5
N#Cc1c(Nc2ccccc2)sc(C(=O)c2ccc(F)cc2)c1N,42.3,2.4,16.8,90.6*,3.6,24.6
O=C(CNc1cccc([N+](=O)[O-])c1)N/N=C/c1ccc([N+](=O)[O-])o1,-0.1,-4.5,-12.3,92.9*,67.7*,16.9
CCN(CC)C(=O)c1ccc(Oc2ccc([N+](=O)[O-])cc2Cl)cc1,1.9,1.2,-2.9,3.8,13.8,17.6
Cc1cc(C)c2c(ccc3ccccc32)n1,·,3.7,·,·,·,·
